The list is not random: actives were taken first. Their share in the collection is about 12%.
b-catenin transl = beta-catenin nuclear translocation modulation | nuclear translocation activity, % at 5 µM | actives 0.3% (n = 190,000) | HeLa beta-catenin nuclear translocation, immunofluorescence imaging;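 active means nuclear translocation activity above 50% at 5 µM, with a well cell count of 50 or more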;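 further: per-cell ratio of nuclear to cytoplasmic median beta-catenin stain intensity; plate controls were DMSO negative control for no effect and GSK-3 inhibitor IX positive control for full effect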
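System: Human HeLa cells, endogenous beta-catenin | Compound dosing: 5 µM primary, 0.02–20 µM confirmation | Timing: 24 h compound exposure at 37°C, 5% CO2 | Measured by: Fluorescence imaging of beta-catenin antibody stain plus DAPI | Read-out basis: % activation of per-cell nuclear versus cytoplasmic median beta-catenin signal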
MT stabilizer = microtubule stabilizers in HeLa cells. HeLa tubulin immunostaining HCS, 24 h; share of cells brighter than vehicle mean+2SD. % tubulin-high responders, % at 10 µM. actives 0.83% (n = 200,000). AID 2205;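 active means plate Z-score above 3 for both tubulin-high and condensed-nucleus cell shares, with cell loss under 80%, at 10 µM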;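 further: anti alpha tubulin signal scored within the nucleus-defined area of each cell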
Autophagy HCS = autophagy modulation, high-content screen. MEF GFP-LC3 puncta imaging; test concentration mostly 10 µM. calls only at 10 µM (by protocol). actives 0.98% (n = 190,000). AID 463193;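 active means percentage of spot-positive cells more than 3 SD above its plate mean, without a fluorescence outlier flag or 80% toxicity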;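 further: spot-positive cell cutoff set from DMSO-treated cells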
L major viab = Leishmania major promastigote growth inhibition; Leishmania major promastigotes, resazurin fluorescence viability; inhibition, % at 10 µM; actives 9% (n = 200,000); AID 1063; in the data active means inhibition above about 50%;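 further: promastigotes grown with compound for 44 hours at 28 °C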
Dynein cargo inh = dynein cargo transport inhibition; 3617.4 mouse cells, GR-EGFP nuclear translocation imaging; test concentration mostly 20 µM; stimulated with dexamethasone, 1 µM; stronger effect = lower value; z-score, hits read low; actives 0.47% (n = 220,000);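 active means plate z-score of nuclear minus cytoplasmic receptor signal below a set negative limit, without overly bright fluorescence or cell loss, cut at about -3.5 in these data, passing the limit was not always enough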;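 further: z-score of nuclear minus cytoplasmic ring GR-EGFP intensity difference per well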
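Schedule: 48 h induction, then 1 h compound, then 30 min agonist, 37 °C. Buffer or medium: tetracycline-free induction medium containing charcoal-stripped FBS. Reagent: 1.0 µM final dexamethasone stimulus. Evaluation: nuclear versus cytoplasmic GR-EGFP signal, averaged per well. Signal: high-content fluorescence imaging after fixation.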
CHOP inhibitor = blocks CHOP induction under ER stress; AID 2732; inhibition, % at 10 µM; CHO-K1 CHOP-promoter luciferase, tunicamycin-induced, 15-18 h; actives 3.8% (n = 220,000);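 active means compounds that reduced the stress-induced luciferase reporter signal by more than about 70% of percent inhibition, limit read from the data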;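 further: 0% = tunicamycin plus vehicle and 100% = wells without tunicamycin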
* hit, by the source's call; i = inactive; / = no result given; + = active, no number.

SMILES | b-catenin transl | MT stabilizer | Autophagy HCS | L major viab | Dynein cargo inh | CHOP inhibitor
S=C(NC1CCCCC1)N1CCN(Cc2ccccc2Cl)CC1 | -1.2 | 1.6 | i | 7.8 | -0.253 | 5.6
Cc1cc(N2CCN(c3ccccc3)CC2)nc(NCc2ccccc2)n1 | 1.8 | 2.8 | i | 28.6 | -0.792 | 87.8*
Cc1ccc(C)n1-n1c(C)nc2sc3c(c2c1=O)CCCCC3 | -1.2 | 5.2 | i | 11.5 | -0.0957 | 79.2*
O=C(c1ccc2c(c1)OCO2)N1CCC2(CC1)Oc1ccc(F)cc1C(=O)C21CC(c2ccccc2)=NO1 (centres undefined) | -0.7 | / | / | / | -0.296 | 16.8
COc1ccccc1NC(NC(=O)c1cccnc1)C(Cl)(Cl)Cl (centres undefined) | -2.1 | 3.7 | i | 16.8 | 1.85 | 39.5
CCC(C)NC(=O)CN(c1ccc2c(c1)OCO2)S(=O)(=O)c1c(C)n[nH]c1C (centres undefined) | / | 3.6 | i | -0.1 | -0.858 | 24.9
COc1ccccc1NS(=O)(=O)c1cccc(C(=O)OCc2nc3ccccc3s2)c1 | 1.0 | 1.8 | i | 90.4* | -0.35 | 43.9
Cc1nsc(Nc2ccccc2)c1C#N | -1.0 | 3.6 | i | -1.8 | 0.337 | 26.2
Oc1ccc(-c2csc(Nc3ncccn3)n2)cc1O | -3.0 | 4.6 | i | 38.6 | -0.834 | -20.2
CNc1nc(-c2ccc3c(c2)CCN3C(=O)c2ccccc2C)cs1 | 0.8 | 1.8 | i | 7.6 | -0.399 | -5.8
Cc1ccc(C(C(=O)NCc2ccccc2)N(Cc2cccs2)C(=O)c2ccc3c(c2)OCCO3)cc1 (centres undefined) | -2.2 | 8.1 | + | 4.0 | -1.65 | -4.1
COc1ccc(/C=N/NC(=O)CCn2c3ccccc3c3ccccc32)cc1O | 52.9* | 18.5* | i | -8.8 | -0.66 | 41.3
COCCCNCCOCCSc1ccc(Cl)cc1 | / | 2.9 | i | 98.5* | -0.724 | 27.6
CCCCOc1ccc2c(c1)/C(=C(\C(Cl)=C(Cl)Cl)[N+](=O)[O-])N2 | 0.0 | 9.9* | i | 8.6 | -0.26 | 19.5
Cc1ccc(CNCC(=O)Nc2ccc(C)cc2Br)cc1 | 0.0 | 6.6 | i | -4.1 | 0.557 | 3.4
CC1CCCCC12NC(=O)N(CC(=O)NC(=O)Nc1ccc3c(c1)OCCO3)C2=O (centres undefined) | -2.1 | 1.9 | i | 0.2 | -0.186 | 59.9
Cc1cc(C)c2cc(CN(CCCN(C)C)C(=S)NCc3ccccc3)c(=O)[nH]c2c1 | -0.5 | 4.2 | i | 100.0* | 2.78 | -3.4
CCCCOc1ccc(/C=C/C(=O)Nc2ccc(C(N)=O)cc2)cc1 | -1.9 | 2.9 | i | 90.6* | 0.736 | -6.7
CC1C(c2ccccc2)N(C)C(c2ccccc2)CC1(O)c1ccccc1 (centres undefined) | 1.4 | 0.8 | i | 98.1* | 0.151 | 85.1*
CN(Cc1ccccc1)S(=O)(=O)c1ccc(S(=O)(=O)N2CCN(CCC#N)CC2)cc1 | / | 4.8 | / | -3.4 | 0.0505 | /
COc1ccc(C(=O)Nc2cccc(-c3nnc(-c4ccco4)o3)c2)cc1 | -0.6 | 1.4 | i | 9.4 | -0.932 | 71.5*
CCCCCNCc1ccc(OCc2ccc(Cl)nc2)c(OC)c1 | 1.0 | 2.0 | i | 99.6* | -0.195 | 30.1
COc1cccc(CC2(CO)CCN(Cc3cn(C)nc3C)CC2)c1 | 2.9 | 4.3 | i | 75.0* | 0.739 | 4.5
CCOCCCNS(=O)(=O)c1ccc(NC(=O)CN2C(=O)c3ccccc3C2=O)cc1 | 4.5 | 1.0 | i | -4.2 | -0.581 | -10.0
CCCS(=O)(=O)N1CCN(Cc2ccc3c(c2)c2ccccc2n3CC)CC1 | 2.6 | 1.8 | i | 70.6* | 1.33 | 33.8
SMILES | b-catenin transl | MT stabilizer | Autophagy HCS | L major viab | Dynein cargo inh | CHOP inhibitor
O=C(Nc1nnc(-c2ccc(F)cc2)s1)Nc1ccccc1F | 0.2 | / | / | / | -0.539 | -4.7
Cc1cccc(Nc2nc(-c3ccncc3)cs2)c1 | -2.0 | 4.1 | i | 17.2 | -0.0116 | 11.0
O=C(Nc1ccccc1C1CC1)c1cccs1 | -0.9 | 5.2 | i | -1.0 | -0.359 | 23.0
Cc1ccc(C(OCC(O)CN2CCCCC2CO)c2ccccc2)cc1 (centres undefined) | 1.0 | 4.2 | i | 84.1* | 0.215 | -3.3
CCn1c(NCc2ccc3c(c2)OCO3)nc2ccccc21 | 0.2 | 2.7 | i | 77.7* | 0.376 | 0.8
Cc1c(C(=O)O)[nH]c2c1C(=O)CC(c1ccccc1)C2 (centres undefined) | -0.4 | 2.6 | i | 3.1 | -0.766 | 3.9
O=c1cc(N2CCN(c3ccccc3)CC2)[nH]c(=O)n1C1CCCCC1 | 0.1 | 5.9 | i | 5.9 | 0.795 | 78.1*
Cc1[nH]c2ccccc2c1/C=N/Nc1ccccn1 | -1.1 | 3.0 | i | 56.0* | -1.61 | 15.7
COc1ccc(CNCC(=O)Nc2ccccc2-n2cccc2)cc1 | 43.1 | 33.0* | i | -5.1 | 0.109 | 9.5
COc1cc(OC)c(-c2nn3c(-c4ccco4)nnc3s2)cc1OC | 5.4 | 6.1 | i | 82.3* | 2.59 | -3.0
COc1ccccc1-c1nc(COc2ccc(Cl)cc2Cl)no1 | 0.9 | / | / | / | -0.509 | -14.5
O=C(C1CCN(Cc2ccccc2)CC1)N1CCN(C/C=C/c2ccccc2)CC1 | -1.3 | 2.3 | + | 29.3 | 0.411 | 24.6
O=C(/C=C/c1ccc([N+](=O)[O-])cc1)NCc1ccccn1 | / | 4.2 | i | 12.2 | 1.62 | -13.0
CN(C)CCCN(C(=O)c1ccc2c(c1)CCCC2)c1nc2ccc(Cl)cc2s1 | 2.1 | 2.5 | i | 78.9* | -0.503 | 89.9*
NS(=O)(=O)c1ccc(NC(=O)N2c3ccccc3Sc3ccccc32)cc1 | -2.9 | 2.8 | i | -2.4 | 0.284 | 29.4
CCOC(=O)c1cc(-c2ccc(Cl)cc2)nc2c1c(=O)[nH]c(=O)n2CCOC | -0.8 | 1.6 | i | 15.1 | 0.155 | 77.7*
CC(=NC(C)C)C1=C(O)C(C)OC1=O (centres undefined) | 1.4 | 2.1 | i | 74.6* | 0.128 | -17.9
CN(C)S(=O)(=O)c1cccc(NC(=S)N/N=C/c2cc(Br)ccc2O)c1 | -1.8 | / | / | / | -0.24 | 72.3*
Cc1cccc(NC(=O)c2sc3nc(-c4ccccc4)cn3c2C)n1 | 2.1 | 2.8 | i | 17.7 | -0.317 | 18.1
O=C(c1cc(-c2cccnc2)nc2ccccc12)N1CCCc2ccccc21 | -3.4 | 13.9* | i | 23.0 | 0.618 | 14.6
CC(C)S(=O)(=O)c1csc(NC(=O)Nc2cccc([N+](=O)[O-])c2)c1Cl | -0.4 | / | / | / | -0.145 | -13.3
CCCCNc1ncnc2c1cnn2-c1ccc(Cl)cc1 | 47.8 | 17.6* | i | 0.9 | -0.452 | /

Screening results from PubChem BioAssay.
